This is a sample that favours compounds with a hit; in the whole collection about 2.9% have one here.
iPSC survival up = hiPSC single-cell survival enhancement; ATPlite luminescence; 100% = ROCK inhibitor wells, 0% = DMSO; survival enhancement, % at 20 µM; 360,000 compounds, 0.044% hits; in the data active = survival enhancement above about 18%;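 also: cells exposed to compounds for 16 hours before the ATP read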
MIN6 prolif-1 = inducers of beta-cell replication in MIN6 cells; MIN6 cells proliferation, ATPlite luminescence, 48 h; cells starved in 0.2% serum; 100% = growth in 10% serum; 330,000 compounds, 0.29% hits; proliferation, % at 10 µM;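 active = compounds whose signal lies at least 3.5 SD above the mean of all wells on their plate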
PG9 Ab binder = PG9 antibody binding by small molecule; TR-FRET gp120-PG9 antibody binding; inhibition, % at 6.7 µM; 360,000 compounds, 0.43% hits; in the data active = inhibition above about 8.5%
Rev-erbA mod = Rev-erb alpha (human) modulation | Rev-erbα–FITC-DNA binding, fluorescence polarization, 90 min | activity, % at 10 µM | 370,000 compounds, 0.79% hits | AID 1259318;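 active = activity above about 14%, limit read from the data; passing the limit was not always enough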
Target sequence (P20393 whole entry, looked up): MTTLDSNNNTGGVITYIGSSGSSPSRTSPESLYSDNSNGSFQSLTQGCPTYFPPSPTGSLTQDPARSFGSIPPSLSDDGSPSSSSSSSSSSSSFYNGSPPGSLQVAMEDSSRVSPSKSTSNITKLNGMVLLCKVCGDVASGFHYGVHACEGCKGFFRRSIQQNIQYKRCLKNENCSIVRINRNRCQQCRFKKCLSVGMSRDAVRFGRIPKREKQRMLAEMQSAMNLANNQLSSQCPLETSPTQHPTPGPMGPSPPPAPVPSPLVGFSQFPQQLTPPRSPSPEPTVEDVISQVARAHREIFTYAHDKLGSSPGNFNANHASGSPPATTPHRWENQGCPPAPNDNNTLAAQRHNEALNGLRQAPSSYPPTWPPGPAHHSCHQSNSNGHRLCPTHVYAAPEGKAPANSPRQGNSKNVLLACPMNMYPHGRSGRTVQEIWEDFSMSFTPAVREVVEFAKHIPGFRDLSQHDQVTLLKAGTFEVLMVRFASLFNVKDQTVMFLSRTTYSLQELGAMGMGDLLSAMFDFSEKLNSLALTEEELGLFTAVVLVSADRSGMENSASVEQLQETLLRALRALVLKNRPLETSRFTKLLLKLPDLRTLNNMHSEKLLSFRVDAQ
H9c2 TAG inh = triacylglycerol accumulation inhibition; H9c2 cells, Nile Red lipid (TAG) fluorescence; cells loaded with 200 µM oleic acid; 230,000 compounds, 0.66% hits; inhibition, % at 12.5 µM;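 active = pattern-corrected inhibition of lipid staining of at least 50% with the nuclear-stain viability signal not falling by more than 50%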
T cruzi inh = blocks replication of Trypanosoma cruzi; T. cruzi beta-gal in NIH3T3, luminescence, 90 h; inhibition, % (concentration not given with the values); 300,000 compounds, 1.4% hits; AID 1885;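 active = mean inhibition across valid replicates above about 55%, limit read from the data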;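 also: signal also drops with host cell toxicity which is not excluded here; higher percent means less beta-gal luminescence so fewer parasites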
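Assay system: NIH/3T3 host cells with β-galactosidase reporter T. cruzi; input: 5,000 host fibroblasts per well; compound: single 50 nL compound addition per well in DMSO; timing: ≥90 h infection period, 3 h prior cell attachment; measured by: GalScreen β-gal luminescence, detergent lysis, 60 min; evaluation: percent inhibition of parasite-derived β-gal signal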
MIN6 prolif-2 = confirmation of inducers of beta-cell replication in MIN6 cells. AID 463095. shares compounds with MIN6 prolif-1. proliferation increase, % at 50 µM. MIN6 beta-cell proliferation, ATPlite luminescence, 48 h; cells kept in 0.2% serum; scaled between 0.2% and 10% serum. 920 tested, under 10 active;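 active = proliferation increase above 40% at any of the four tested concentrations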
Of the large screens only hits and unclear results are named; the others gave an inactive call (follow-up assays come after a bar, where shown).

Cc1cc(C)c2nc(N3CCN(C(=O)c4ccco4)CC3)sc2c1	none
O=C(OCc1nnc(-c2ccccc2)o1)c1cccc(-n2cnnn2)c1	MIN6 prolif-1 11 | MIN6 prolif-2 inactive
O=C(C[C@H]1CC[C@@H]2[C@H](COC[C@@H](O)CN2Cc2ccc(Cl)cc2)O1)NCCc1ccccc1	none (no result: iPSC survival up, MIN6 prolif-1, H9c2 TAG inh, T cruzi inh)
CCC(=O)Nc1cc(C(=O)O)ccc1Sc1ccc(C)cc1	MIN6 prolif-1 7.5 | MIN6 prolif-2 inactive
COCCc1ncc(CN2CCCCC2C(=O)Nc2ccc(Oc3ccccc3)nc2)cn1 (stereo unspecified)	MIN6 prolif-1 10 | MIN6 prolif-2 inactive
CCN1CC(CN(C)Cc2nc(-c3cccs3)no2)CC1=O (stereo unspecified)	none
CCCc1cc(=O)[nH]c(SCC(=O)c2ccc3c(c2)OCCO3)n1	MIN6 prolif-1 0.0 (no result: H9c2 TAG inh) | MIN6 prolif-2 inactive
O=c1c2ccccc2nc2n1CCc1ccc(Br)cc1-2	none (no result: MIN6 prolif-1, H9c2 TAG inh, T cruzi inh)
Cc1oc2ccc(O)cc2c1C(=O)c1ccc(F)cc1	MIN6 prolif-1 15 | MIN6 prolif-2 inactive
COc1cc(Nc2nc3ccccc3n3nnnc23)cc(OC)c1OC	MIN6 prolif-1 10 | MIN6 prolif-2 inactive
CCC(C(=O)Nc1cc(C)nn1-c1nc(C)cc(C)n1)c1ccccc1 (stereo unspecified)	MIN6 prolif-1 6.1 | MIN6 prolif-2 inactive
CCOC(=O)c1cc2c(=O)n3cccc(C)c3nc2n(CC2CCCO2)c1=NC(C)=O (stereo unspecified)	MIN6 prolif-1 9.6 | MIN6 prolif-2 inactive
CCn1nnnc1SCC(=O)Nc1cccc(NC(C)=O)c1	none (no result: H9c2 TAG inh)
CCOC(=O)c1c(N)sc2c1CCN(CCc1ccccc1)C2	MIN6 prolif-1 7.5 | MIN6 prolif-2 inactive
COc1ccccc1NC(=O)C(C)OC(=O)C1CCN(S(=O)(=O)c2ccc(C)c(C)c2)CC1 (stereo unspecified)	MIN6 prolif-1 16 | MIN6 prolif-2 inactive
CNC(=O)NCC12CC3CC(CC(C3)C1)C2	none (no result: H9c2 TAG inh)
Oc1c(C=C2N=c3ccccc3=N2)sc(=S)n1-c1ccccc1	none (no result: H9c2 TAG inh)
C#CCSC1=C(C#N)C(c2cccs2)C(C(=O)OCC)=C(C)N1 (stereo unspecified)	none (no result: H9c2 TAG inh)
O=P(O)(CCCP(=O)(O)CCc1ccccc1)CCc1ccccc1	MIN6 prolif-1 8.8 | MIN6 prolif-2 inactive
CC(=O)c1ccc(N(CC(=O)NC2CCCCC2)C(=O)c2csnn2)cc1	MIN6 prolif-1 6.6 (no result: H9c2 TAG inh) | MIN6 prolif-2 inactive
O=C(NCc1ccc(F)cc1)N[C@@H](Cc1ccccc1)C(=O)O	none (no result: H9c2 TAG inh)
Cc1ccc(C(=O)N(CC#N)CC#N)cc1C	none (no result: H9c2 TAG inh)
Cc1cc2[nH]c(=O)c(=O)[nH]c2cc1S(=O)(=O)N1CCN(c2cccc(C)c2C)CC1	none
COc1ccc(CC(=O)OCc2cc3cccc(C)c3[nH]c2=O)cc1	none (no result: PG9 Ab binder, H9c2 TAG inh)
CCn1c(SCC(=O)N=Nc2c(O)[nH]c3ccccc23)nc2ccccc21	MIN6 prolif-1 0.0 (no result: H9c2 TAG inh) | MIN6 prolif-2 inactive
COc1ccc(CNC(=O)CN2C(=O)CSc3ccc(S(=O)(=O)N4CCOCC4)cc32)cc1	none (no result: H9c2 TAG inh)
Cc1ccc(S(=O)(=O)N2CCN(C(=O)CCn3nc(C)c(C)c3C)CC2)cc1C	none (no result: H9c2 TAG inh)
CCCNC(=O)c1n[nH]c(=O)c2ccccc12	MIN6 prolif-1 5.6 | MIN6 prolif-2 inactive
CC1(NC(=O)CCNC(=O)c2ccc(C(C)(C)C)cc2)CCS(=O)(=O)C1 (stereo unspecified)	none (no result: T cruzi inh)
CCC(C(=O)NC(C)(C)C)N(C(=O)c1ccc(Cl)nc1)C1CCCC1 (stereo unspecified)	none
CC(C)n1cnc2c(N(C)c3cccc(Cl)c3)nc(N(CCO)CCO)nc21	MIN6 prolif-1 17 | MIN6 prolif-2 inactive
O=C(Nc1cccc(O)c1)c1cc(-c2cccs2)on1	none (no result: H9c2 TAG inh)
O=C(Nc1ccc2oc(-c3cccnc3)nc2c1)c1ccc(Br)o1	none
O=C(NCC(=O)N(Cc1ccc(F)cc1)C(C(=O)NC1CCCC1)c1ccco1)c1ccco1 (stereo unspecified)	MIN6 prolif-1 7.1 | MIN6 prolif-2 inactive
COCCCNC(=S)NCCCNc1nc2cc3c(cc2cc1C#N)OCO3	MIN6 prolif-1 5.8 (no result: Rev-erbA mod, H9c2 TAG inh) | MIN6 prolif-2 inactive
CCCCC(=O)Nc1nnnn1CCC	none (no result: H9c2 TAG inh)
CSc1ccc(C(=O)C2CCCN(C(=O)CCc3c(C)nn(C)c3C)C2)cc1 (stereo unspecified)	none
CCOC(=O)c1c(NC(=O)C(C)N2CCN(S(=O)(=O)c3cccs3)CC2)sc2c1CCC(C)C2 (stereo unspecified)	MIN6 prolif-1 5.5 (no result: H9c2 TAG inh) | MIN6 prolif-2 inactive
O=c1[nH]c(SCc2ccc(Cl)cc2)nc2ccsc12	none (no result: iPSC survival up, H9c2 TAG inh)
CCCN1Cc2cccc(C(=O)NCCc3ccccc3)c2C1=O	MIN6 prolif-1 11 (no result: H9c2 TAG inh) | MIN6 prolif-2 inactive
C=CCn1c(=NC(=O)c2cccc(N3C(=O)CCC3=O)c2)sc2cccc(OC)c21	none
CNCCCOc1cccc(OC(C)C)c1	MIN6 prolif-1 6.3 | MIN6 prolif-2 inactive
COc1ccc(C(=O)c2ccccc2)cc1CN1CCOCC1	none (no result: MIN6 prolif-1, T cruzi inh)
CN1CCN(C(=O)c2cccc(-c3cc(O)c4ncccc4c3)c2)CC1	none (no result: H9c2 TAG inh, T cruzi inh)
O=C1c2cccnc2C(=O)N1Cc1ccccc1	none
O=C(COC(=O)c1ccc2c(c1)S(=O)(=O)c1ccccc1C2=O)NC1CC1	none
CCc1cc(=O)oc2cc(OC(C)C(=O)NCC3CCC(C(=O)O)CC3)c(Cl)cc12 (stereo unspecified)	MIN6 prolif-1 11 (no result: H9c2 TAG inh) | MIN6 prolif-2 inactive
COc1cc(/C=C/C(=O)O)cc(Br)c1O	none
COc1cc2c(cc1OC)/C(=C/C(=O)c1ccc([N+](=O)[O-])c(C)c1)NCC2	MIN6 prolif-1 11 (no result: H9c2 TAG inh) | MIN6 prolif-2 inactive
CC(=O)Nc1ccc(/C(C)=N/NC(=O)C2CC2c2ccccc2)cc1 (stereo unspecified)	none (no result: H9c2 TAG inh)
N#Cc1ccc(OCC(=O)NCC2COc3ccccc3O2)cc1 (stereo unspecified)	MIN6 prolif-1 11 (no result: T cruzi inh) | MIN6 prolif-2 inactive
CC1CCCCN1CC(=O)c1c[nH]c2ccccc12 (stereo unspecified)	none (no result: H9c2 TAG inh)
COc1ccc(OC)c(NC(=O)C(=O)NCc2ccncc2)c1	none (no result: H9c2 TAG inh)
CC(=O)c1sc(NC(=O)c2cc(=O)c3ccccc3o2)nc1C	none

Source: PubChem BioAssay
